# In ChEMBL document CHEMBL1126701, “New mechanism-based inactivators of trypsin-like proteinases. Selective inactivation of urokinase by functionalized cyclopeptides incorporating a sulfoniomethyl-substituted m-aminobenzoic acid residue” (J Med Chem, 1993):
# Calls of active or inactive are those of the source. The rule behind the calls is not given here.
# What was measured:
# [1] = molecular target: Prothrombin (Homo sapiens) (UniProt P00734); assay: Ratio of inactivation to apparent binding constant against thrombin;NI=no inhibition
# Procedure, shortened: (§1)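 Thrombin (0.1 μM) preincubated with 300 μM inhibitor at pH 7.5, 25 °C. Timed aliquots assayed for residual activity with S-2238. Pseudo-first-order kobs from semilog plot of remaining activity vs time.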
# [2] = molecular target: T1, Urokinase-type plasminogen activator (Homo sapiens, UniProt P00749); assay: Inactivation constant determined against urokinase
# Procedure, shortened: (§2)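 Pseudo-first-order inactivation at pH 7.5, 25 °C, inhibitor in excess. Two methods. Preincubation: aliquots taken over time and assayed for residual activity, kobs from semilog plots. Progress curve: continuous A405 with chromogenic substrate present, vs blank with inhibitor and substrate (trypsin 0.5 μM, BAPNA 0.3 mM, 1.5% DMSO; urokinase 31 nM, S-2444). KI and kinact from double-reciprocal (Wilkinson) fits.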
# [3] = molecular target: T1, Urokinase-type plasminogen activator; assay: Apparent binding constant against Human urokinase; procedure, shortened: as §2
# Trypsin (Sus scrofa) [4] = molecular target: Trypsin (Sus scrofa) (UniProt P00761); assay: Ratio of inactivation to apparent binding constant against porcine trypsin
# Sequence of Trypsin (Sus scrofa) (P00761 whole entry, looked up): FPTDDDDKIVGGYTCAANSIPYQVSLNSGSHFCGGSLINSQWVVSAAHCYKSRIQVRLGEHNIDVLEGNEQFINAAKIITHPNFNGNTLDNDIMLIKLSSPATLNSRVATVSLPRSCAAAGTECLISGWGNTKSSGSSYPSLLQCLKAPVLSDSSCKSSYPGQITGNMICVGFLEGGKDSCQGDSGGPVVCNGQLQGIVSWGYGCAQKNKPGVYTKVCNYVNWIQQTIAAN
# [5] = molecular target: T1, Urokinase-type plasminogen activator; assay: Ratio of inactivation to apparent binding constant against human urokinase; procedure, shortened: as §2
# Trypsin (Sus scrofa) [6] = molecular target: Trypsin (Sus scrofa) (UniProt P00761); assay: Inactivation constant determined against porcine trypsin
# Serine protease 1 = molecular target: T2, Serine protease 1 (Bos taurus, UniProt P00760); assay: Apparent binding constant against bovine trypsin; procedure, shortened: as §2
# T2 sequence (P00760 whole entry): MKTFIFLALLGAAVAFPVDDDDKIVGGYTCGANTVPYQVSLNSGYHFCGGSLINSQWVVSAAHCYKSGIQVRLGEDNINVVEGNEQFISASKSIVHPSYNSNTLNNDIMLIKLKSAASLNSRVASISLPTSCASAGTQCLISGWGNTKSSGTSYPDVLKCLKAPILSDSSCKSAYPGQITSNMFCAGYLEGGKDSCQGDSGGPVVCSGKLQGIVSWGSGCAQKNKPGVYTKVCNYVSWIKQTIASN
# [7] = molecular target: T3, Serine protease 1 (Bos taurus) (UniProt P00760); assay: Ratio of inactivation to apparent binding constant against bovine trypsin; procedure, shortened: as §2
# T3 sequence (whole entry): T2 sequence (P00760 whole entry)
# [8] = molecular target: Tissue-type plasminogen activator (Homo sapiens) (UniProt P00750); assay: Ratio of inactivation to apparent binding constant against tissue plasminogen activator (t-PA);NI=no inhibition
# Sequence of Tissue-type plasminogen activator (Homo sapiens) (P00750 36-562 limits assumed): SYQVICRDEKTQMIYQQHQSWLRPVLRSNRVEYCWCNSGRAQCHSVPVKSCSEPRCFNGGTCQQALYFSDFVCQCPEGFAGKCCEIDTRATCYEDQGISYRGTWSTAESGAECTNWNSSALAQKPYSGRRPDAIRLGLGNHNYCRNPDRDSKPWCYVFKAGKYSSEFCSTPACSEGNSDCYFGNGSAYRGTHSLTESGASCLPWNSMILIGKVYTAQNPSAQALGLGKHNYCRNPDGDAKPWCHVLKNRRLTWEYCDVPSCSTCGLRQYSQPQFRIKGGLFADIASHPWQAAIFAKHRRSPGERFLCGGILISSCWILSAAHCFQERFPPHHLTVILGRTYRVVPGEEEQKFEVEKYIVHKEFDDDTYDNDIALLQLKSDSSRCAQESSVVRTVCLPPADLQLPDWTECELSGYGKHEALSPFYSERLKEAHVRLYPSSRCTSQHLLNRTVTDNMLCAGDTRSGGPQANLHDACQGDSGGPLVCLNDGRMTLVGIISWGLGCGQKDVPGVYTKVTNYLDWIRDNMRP
# Procedure, shortened: (§3)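 t-PA (0.75 μM) preincubated with inhibitor 0.37-1 mM at pH 7.5, 25 °C. Aliquots assayed periodically for remaining amidolytic activity with p-nitroanilide substrate. kobs from semilogarithmic plots.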
# [9] = molecular target: Plasminogen (Homo sapiens) (UniProt P00747); assay: Ratio of inactivation to apparent binding constant against plasmin
# Sequence of Plasminogen (Homo sapiens) (P00747 97-580 limits assumed): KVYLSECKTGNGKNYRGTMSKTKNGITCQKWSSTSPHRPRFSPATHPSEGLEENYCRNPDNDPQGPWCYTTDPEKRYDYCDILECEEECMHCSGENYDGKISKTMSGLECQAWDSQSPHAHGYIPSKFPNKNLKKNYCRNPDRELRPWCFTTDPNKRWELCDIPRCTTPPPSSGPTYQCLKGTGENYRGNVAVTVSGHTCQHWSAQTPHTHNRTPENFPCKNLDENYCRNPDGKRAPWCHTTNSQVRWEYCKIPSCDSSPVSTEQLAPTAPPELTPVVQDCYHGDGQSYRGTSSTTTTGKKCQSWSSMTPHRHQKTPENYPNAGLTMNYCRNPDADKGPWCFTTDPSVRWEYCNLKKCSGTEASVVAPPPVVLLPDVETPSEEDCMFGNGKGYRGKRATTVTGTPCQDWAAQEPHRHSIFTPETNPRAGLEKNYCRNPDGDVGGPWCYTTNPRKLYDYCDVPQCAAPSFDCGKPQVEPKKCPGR
# Sequence of Plasminogen (Homo sapiens) (P00747 581-810 limits assumed): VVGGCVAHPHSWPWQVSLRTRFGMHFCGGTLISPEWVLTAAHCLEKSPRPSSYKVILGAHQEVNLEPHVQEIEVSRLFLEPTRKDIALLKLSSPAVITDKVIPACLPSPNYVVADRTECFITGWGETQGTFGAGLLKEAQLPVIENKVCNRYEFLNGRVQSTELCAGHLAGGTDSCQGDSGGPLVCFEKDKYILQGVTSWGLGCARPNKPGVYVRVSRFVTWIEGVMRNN
# Procedure, shortened: (§4)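 Plasmin (1 μM; 0.7 μM in one series) preincubated with inhibitor 34-560 μM at pH 7.5, 25 °C. Aliquots assayed for residual activity on S-2251. kobs from semilog plots; kinact/KI from Kitz-Wilson analysis or as kobs/[I].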
# [10] = molecular target: T3, Serine protease 1 (Bos taurus); assay: Inactivation constant determined against bovine trypsin; procedure, shortened: as §2
# [11] = molecular target: Plasminogen (Homo sapiens) (UniProt P00747); assay: Ratio of inactivation to apparent binding constant against plasmin;NI=no inhibition; procedure, shortened: as §4
# [12] = molecular target: T1, Urokinase-type plasminogen activator; assay: Ratio of inactivation to apparent binding constant against human urokinase (obtained as k obs/[I] at low inhibitor concentration)
# Procedure, shortened: (§5)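 For weak inactivation, kinact/KI taken as kobs/[I] at low inhibitor concentration. Preincubation at pH 7.5, 25 °C: trypsin 4.5 μM or urokinase 55 μM with excess inhibitor. Aliquots diluted (or filtered at 4 °C) and assayed for residual activity on BAPNA or S-2444. kobs by least squares of semilog remaining activity vs time.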
# [13] = molecular target: T3, Serine protease 1 (Bos taurus); assay: Ratio of inactivation to apparent binding constant against bovine trypsin (obtained as k obs/[I] at low inhibitor concentration); procedure, shortened: as §5
# [14] = molecular target: T3, Serine protease 1 (Bos taurus); assay: Ratio of inactivation to apparent binding constant against bovine trypsin;NI=no inhibition
# [15] = molecular target: Tissue-type plasminogen activator (Homo sapiens) (UniProt P00750); assay: Ratio of inactivation to apparent binding constant against tissue plasminogen activator (t-PA); procedure, shortened: as §3
# [16] = molecular target: T1, Urokinase-type plasminogen activator; assay: Ratio of inactivation to apparent binding constant against human urokinase; NI=no inhibition
# [17] = molecular target: Prothrombin (Homo sapiens) (UniProt P00734); assay: Ratio of inactivation to apparent binding constant against thrombin; procedure, shortened: as §1
# [18] = molecular target: T3, Serine protease 1 (Bos taurus)
# [19] = molecular target: T1, Urokinase-type plasminogen activator
Structure (SMILES),Ratio [1],K inact [2] [s⁻¹],Ki [3] [µM],Ratio [5] [M⁻¹ s⁻¹],Ki (Serine protease 1) [µM],Ratio [7] [M⁻¹ s⁻¹],Ratio [8],Ratio [9],K inact [10] [s⁻¹],Ratio [11],Ratio [14],also measured
N=C(N)NCCCC1NC(=O)CNC(=O)c2cc(ccc2CBr)NC1=O (stereo unspecified),inactive,0.017,92,185,55,560,inactive,2 M⁻¹ s⁻¹,0.031,–,–,Ratio (Trypsin (Sus scrofa) [4]): 2050 M⁻¹ s⁻¹; K inact (Trypsin (Sus scrofa) [6]): 0.041 s⁻¹
C[S+](C)Cc1ccc2cc1C(=O)NCC(=O)NC(CCCN=C(N)N)C(=O)N2 (stereo unspecified),inactive,0.014,41,341,–,1,inactive,–,–,inactive,–,–
C[S+](Cc1ccc2c(c1)C(=O)NCC(=O)NC(CCCN=C(N)N)C(=O)N2)c1ccccc1 (stereo unspecified),inactive,–,–,–,–,–,inactive,–,–,inactive,–,Ratio [12]: 14 M⁻¹ s⁻¹; Ratio [13]: 50 M⁻¹ s⁻¹
N=C(N)NCCCC1NC(=O)CNC(=O)c2cc(CBr)ccc2NC1=O (stereo unspecified),–,–,–,–,–,–,–,No inactivation,–,–,5 M⁻¹ s⁻¹,Ratio [15]: No inactivation; Ratio [16]: 14 M⁻¹ s⁻¹; Ratio [17]: No inactivation
NCCCCC1NC(=O)CNC(=O)c2cc(CBr)ccc2NC1=O (stereo unspecified),inactive,–,–,–,–,–,inactive,–,–,inactive,inactive,Ratio [16]: inactive

# More lines, main results first:
Ratio [1],K inact [2] [s⁻¹],Ki [3] [µM],Ratio [5] [M⁻¹ s⁻¹],Ki (Serine protease 1) [µM],Ratio [7] [M⁻¹ s⁻¹],Ratio [8],Ratio [9],K inact [10] [s⁻¹],Ratio [11],Ratio [14],Structure (SMILES),also measured
inactive,0.077,500,154,8.7,860,inactive,75 M⁻¹ s⁻¹,0.0075,–,–,C[S+](Cc1ccc2cc1C(=O)NCC(=O)NC(CCCCN)C(=O)N2)c1ccccc1 (stereo unspecified),–
inactive,–,–,25,–,–,inactive,–,–,inactive,inactive,C[S+](Cc1ccc2c(c1)C(=O)NCC(=O)NC(CCCCN)C(=O)N2)c1ccccc1 (stereo unspecified),–
inactive,–,–,–,–,–,inactive,–,–,inactive,inactive,C[S+](C)Cc1ccc2cc1C(=O)NCC(=O)NC(CCCCN)C(=O)N2 (stereo unspecified),–
inactive,–,–,–,80,250,inactive,–,0.02,inactive,–,NCCCCC1NC(=O)CNC(=O)c2cc(ccc2CBr)NC1=O (stereo unspecified),–
12 M⁻¹ s⁻¹,–,9,2330,12,916,1 M⁻¹ s⁻¹,40 M⁻¹ s⁻¹,–,–,–,C[S+](Cc1ccc2cc1C(=O)NCC(=O)NC(CCCN=C(N)N)C(=O)N2)c1ccccc1 (stereo unspecified),kinact [18]: 0.011 s⁻¹; kinact [19]: 0.021 s⁻¹
